Reference: ChEMBL document CHEMBL4311975, “Exploration of the antibiotic potentiating activity of indolglyoxylpolyamines” (Eur J Med Chem, 2019)
≈ marks a conversion by molar mass, not a printed value.

How the values were obtained:
[1] = system: Klebsiella pneumoniae; experiment: Potentiation of doxycycline-induced antibacterial activity against Klebsiella pneumoniae ATCC 13443 assessed as concentration required to restore 2 ug/ml doxycycline activity measured after 18 hrs; format: functional
Outline: (§1)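 Inoculum was 5×10^5 CFU in MHB with two-fold serial dilutions of adjuvant plus fixed doxycycline at 2 μg/mL. […] Repeated independently in triplicate.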

[2] = system: Staphylococcus aureus; experiment: Antibacterial activity against Staphylococcus aureus ATCC 25923 assessed as growth inhibition incubated for 18 hrs by broth dilution method; format: functional; conditions: ATCC 25923, 18 h
Outline: (§2)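 Broth microdilution following CA-SFM recommendations. Inoculum was 10^5 CFU in Mueller-Hinton broth with two-fold serial drug dilutions. Plates were incubated 18 h at 37 °C. MIC was the lowest concentration giving complete inhibition of visible growth. Values are means, n = 3.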

[3] = system: Cryptococcus neoformans; experiment: Antifungal activity against Cryptococcus neoformans ATCC 208821 assessed as growth inhibition incubated for 36 hrs by resazurin dye based assay; format: functional; conditions: ATCC 208821, 36 h
Outline: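 Cryptococcus was grown 3 days on YPD agar at 30 °C, suspended, and diluted in YNB broth to 2.5×10^3 CFU/mL. Cells were exposed to 0.008–32 μg/mL compound (final), in duplicate, for 36 h at 35 °C without shaking. Resazurin (0.006% final) was added for a further 3 h. MIC was read from absorbance at OD570–600. Means, n = 2.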

[4] = system: Escherichia coli; experiment: Antibacterial activity against Escherichia coli ATCC 25922 assessed as growth inhibition incubated for 18 hrs by broth dilution method; format: functional; conditions: ATCC 25922, 18 h; outline: as §2
[5] = Hemolytic activity against Sprague-Dawley rat RBC assessed as release of hemoglobin incubated for 1 hr; format: ADME, cell-based, Erythrocyte; conditions: red blood cells (erythrocytes)
Outline: (§3)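 Fresh Sprague-Dawley rat erythrocytes were washed in saline and resuspended at 2% v/v. Cells were incubated with compound in DMSO/PBS for 1 h at 37 °C, then centrifuged at 200 g, and supernatant absorbance read at 540 nm. Results were normalised to DMSO/PBS (0%) and 0.1% Triton X-100 (100%). Single-point testing used 50 μM; HC50 came from 10-point curves. Means of three experiments.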

[6] = system: Klebsiella pneumoniae; experiment: Potentiation of chloramphenicol-induced antibacterial activity against Klebsiella pneumoniae ATCC 13443 assessed as concentration required to restore 2 ug/ml chloramphenicol activity measured after 18 hrs; format: functional
[7] = system: Acinetobacter baumannii; experiment: Potentiation of erythromycin-induced antibacterial activity against Acinetobacter baumannii AYE assessed as concentration required to restore 2 ug/ml erythromycin activity measured after 18 hrs; format: functional
[8] = system: Candida albicans; experiment: Antifungal activity against Candida albicans ATCC 90028 assessed as growth inhibition incubated for 36 hrs by resazurin dye based assay; format: functional; conditions: ATCC 90028, 36 h
Outline: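 Yeast was grown 3 days on YPD agar at 30 °C. Colonies were suspended and diluted in YNB broth to 2.5×10^3 CFU/mL, then added to two-fold compound dilutions (0.008–32 μg/mL final), in duplicate. Plates stood 36 h at 35 °C without shaking. Means, n = 2.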

[9] = system: Escherichia coli; experiment: Potentiation of nalidixic acid-induced antibacterial activity against Escherichia coli ATCC 25922 assessed as concentration required to restore 2 ug/ml nalidixic acid activity measured after 18 hrs; format: functional
[10] = system: Escherichia coli; experiment: Potentiation of doxycycline-induced antibacterial activity against Escherichia coli ATCC 25922 assessed as concentration required to restore 2 ug/ml doxycycline activity measured after 18 hrs; format: functional; outline: as §1
[11] = system: Acinetobacter baumannii; experiment: Potentiation of chloramphenicol-induced antibacterial activity against Acinetobacter baumannii AYE assessed as concentration required to restore 2 ug/ml chloramphenicol activity measured after 18 hrs; format: functional
[12] = system: Acinetobacter baumannii; experiment: Potentiation of doxycycline-induced antibacterial activity against Acinetobacter baumannii AYE assessed as concentration required to restore 2 ug/ml doxycycline activity measured after 18 hrs; format: functional; outline: as §1
[13] = system: Acinetobacter baumannii; experiment: Potentiation of nalidixic acid-induced antibacterial activity against Acinetobacter baumannii AYE assessed as concentration required to restore 2 ug/ml nalidixic acid activity measured after 18 hrs; format: functional
[14] = system: Klebsiella pneumoniae; experiment: Potentiation of nalidixic acid-induced antibacterial activity against Klebsiella pneumoniae ATCC 13443 assessed as concentration required to restore 2 ug/ml nalidixic acid activity measured after 18 hrs; format: functional
[15] = system: L6; experiment: Cytotoxicity against rat L6 cells measured after 72 hrs by alamar blue assay; format: cell-based; conditions: L6, 72 h
Outline: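 Rat L6 myoblasts, 4×10^4/well in RPMI 1640 with L-glutamine and 10% FBS, received seven 3-fold dilutions (90 to 0.123 μg/mL) for 72 h. Alamar Blue was added for 2 h and fluorescence read at ex 536/em 588 nm. Podophyllotoxin served as reference. Means, n = 2.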

[16] = system: Pseudomonas aeruginosa; experiment: Potentiation of chloramphenicol-induced antibacterial activity against Pseudomonas aeruginosa ATCC 27853 assessed as concentration required to restore 2 ug/ml chloramphenicol activity measured after 18 hrs; format: functional
[17] = system: Escherichia coli; experiment: Potentiation of chloramphenicol-induced antibacterial activity against Escherichia coli ATCC 25922 assessed as concentration required to restore 2 ug/ml chloramphenicol activity measured after 18 hrs; format: functional
[18] = system: Acinetobacter baumannii; experiment: Antibacterial activity against Acinetobacter baumannii ATCC 19606 assessed as growth inhibition incubated for 18 hrs by resazurin dye based assay; format: functional; conditions: ATCC 19606 = CIP 70.34 = JCM 6841, 18 h
Outline: (§4)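 Overnight cultures were diluted 40-fold in MHB and grown 1.5–2 h at 37 °C to mid-log phase. Cells were added at 5×10^5 CFU/mL final to two-fold compound dilutions (0.008–32 μg/mL final), in duplicate, for 18 h at 37 °C. Resazurin (0.001% final) was added for 2 h and MIC read by eye. Means, n = 2.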

[19] = system: Pseudomonas aeruginosa; experiment: Antibacterial activity against Pseudomonas aeruginosa ATCC 27853 assessed as growth inhibition incubated for 18 hrs by broth dilution method; format: functional; conditions: ATCC 27853, 18 h; outline: as §2
[20] = system: Staphylococcus intermedius; experiment: Antibacterial activity against Staphylococcus intermedius 1051997 assessed as growth inhibition incubated for 18 hrs by broth dilution method; format: functional; conditions: Staphylococcus intermedius, 1051997, 18 h; outline: as §2
[21] = system: Escherichia coli; experiment: Potentiation of erythromycin-induced antibacterial activity against Escherichia coli ATCC 25922 assessed as concentration required to restore 2 ug/ml erythromycin activity measured after 18 hrs; format: functional
[22] = system: Pseudomonas aeruginosa; experiment: Potentiation of erythromycin-induced antibacterial activity against Pseudomonas aeruginosa ATCC 27853 assessed as concentration required to restore 2 ug/ml erythromycin activity measured after 18 hrs; format: functional
[23] = system: Klebsiella pneumoniae; experiment: Antibacterial activity against Klebsiella pneumoniae ATCC 700603 assessed as growth inhibition incubated for 18 hrs by resazurin dye based assay; format: functional; conditions: Klebsiella pneumoniae, 700603, 18 h; outline: as §4
[24] = system: Klebsiella pneumoniae; experiment: Potentiation of erythromycin-induced antibacterial activity against Klebsiella pneumoniae ATCC 13443 assessed as concentration required to restore 2 ug/ml erythromycin activity measured after 18 hrs; format: functional
[25] = Hemolytic activity against Sprague-Dawley rat RBC assessed as release of hemoglobin at 50 uM incubated for 1 hr relative to control; format: ADME, cell-based, Erythrocyte; conditions: red blood cells (erythrocytes), read-out: Activity; outline: as §3
[26] = system: Pseudomonas aeruginosa; experiment: Potentiation of nalidixic acid-induced antibacterial activity against Pseudomonas aeruginosa ATCC 27853 assessed as concentration required to restore 2 ug/ml nalidixic acid activity measured after 18 hrs; format: functional
[27] = system: Pseudomonas aeruginosa; experiment: Potentiation of doxycycline-induced antibacterial activity against Pseudomonas aeruginosa ATCC 27853 assessed as concentration required to restore 2 ug/ml doxycycline activity measured after 18 hrs; format: functional; outline: as §1

O=C(NCCCNCCCCNCCCNC(=O)C(=O)c1c[nH]c2cc(Br)ccc12)C(=O)c1c[nH]c2cc(Br)ccc12
Activity [1]: 6.25 µM
MIC [2]: 6.25 µM (≈ 4.39 µg/mL)
MIC [3]: 1.1 µM (≈ 0.773 µg/mL)
MIC [4]: 100 µM (≈ 70.2 µg/mL)
HC50 at 1 h [5]: 20 µM
Activity [6]: 200 µM
Activity [7]: 25 µM
MIC [8]: 17.2 µM (≈ 12.1 µg/mL)
Activity [9]: >200 µM
Activity [10]: 6.25 µM
Activity [11]: >200 µM
Activity [12]: 25 µM
Activity [13]: 200 µM
Activity [14]: 25 µM
IC50 [15]: 7.7 µM
Activity [16]: >200 µM
Activity [17]: >200 µM
MIC [18]: > 34 µM
MIC [19]: 100 µM (≈ 70.2 µg/mL)
MIC [20]: 3.12 µM (≈ 2.2 µg/mL)
Activity [21]: 50 µM
Activity [22]: 200 µM
MIC [23]: > 34 µM
Activity [24]: 50 µM
hemolysis at 1 h, 50 µM [25]: 91%
Activity [26]: 50 µM
Activity [27]: 6.25 to 12.5 µM
